Reference: ChEMBL document CHEMBL1142711 (J Med Chem, 2005)
pEC50, pKi: −log10 of the molar value.

Tests used:
[1] = system: Mus musculus; assay: In vivo effective concentration for agonist activity in mouse tail withdrawal assay for antinociception after 18 h of pre treatment with U-69,593 sc administration (10 mg/kg); type: functional, organism-based
Procedure, shortened: (§1)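 Mouse warm-water tail withdrawal, water at 50 °C. Agonist U69593 given sc, and its dose-response EC50 (mg/kg) determined. Pretreatment 1, 3, 18, 24 or 48 h before, sc at 10 or 32 mg/kg; or icv 10 nmol at 1, 24, 48 or 168 h before. Vehicle control at −1 h. Fold shift and its significance reported.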

[2] = system: Mus musculus; assay: In vivo effective concentration for agonist activity in mouse tail withdrawal assay for antinociception after 1 hr of pre treatment with U-69,593 icv administration (10 nmol); type: functional, organism-based; procedure, shortened: as §1
[3] = biological target: T1, Kappa-type opioid receptor (Homo sapiens, UniProt P41145); assay: Inhibition of [3H]diprenorphine binding to human opioid receptor kappa 1 expressed in CHO cells; type: cell-based
T1 sequence (P41145 whole entry): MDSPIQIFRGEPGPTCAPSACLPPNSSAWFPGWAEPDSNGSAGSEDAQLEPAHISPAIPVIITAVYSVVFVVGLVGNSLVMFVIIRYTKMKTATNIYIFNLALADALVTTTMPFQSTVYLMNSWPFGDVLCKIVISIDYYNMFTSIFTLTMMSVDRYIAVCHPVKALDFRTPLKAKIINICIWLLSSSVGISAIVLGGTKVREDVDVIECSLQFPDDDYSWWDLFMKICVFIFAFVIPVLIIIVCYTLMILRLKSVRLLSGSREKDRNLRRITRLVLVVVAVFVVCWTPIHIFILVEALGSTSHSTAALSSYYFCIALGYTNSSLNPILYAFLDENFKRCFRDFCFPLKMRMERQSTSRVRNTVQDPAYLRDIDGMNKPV
Procedure, shortened: (§2)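 Competition binding with [3H]diprenorphine on rat MOR or DOR expressed in C6 cells and human KOR in CHO cells. Mean of three experiments, each in duplicate.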

[4] = system: Mus musculus; assay: In vivo effective concentration for agonist activity in mouse tail withdrawal assay for antinociception after 48 hr of pre treatment with U-69,593 sc administration (10 mg/kg); type: functional, organism-based; procedure, shortened: as §1
[5] = system: Mus musculus; assay: In vivo effective concentration for agonist activity in mouse tail withdrawal assay for antinociception after 168h of pre treatment with U-69,593 icv administration (10 nmol); type: functional, organism-based; procedure, shortened: as §1
[6] = biological target: T2, Mu-type opioid receptor (Rattus norvegicus, UniProt P33535); assay: Inhibition of [3H]diprenorphine binding to rat Opioid receptor mu 1 expressed in C6 cells; type: cell-based; procedure, shortened: as §2
T2 sequence (P33535 whole entry): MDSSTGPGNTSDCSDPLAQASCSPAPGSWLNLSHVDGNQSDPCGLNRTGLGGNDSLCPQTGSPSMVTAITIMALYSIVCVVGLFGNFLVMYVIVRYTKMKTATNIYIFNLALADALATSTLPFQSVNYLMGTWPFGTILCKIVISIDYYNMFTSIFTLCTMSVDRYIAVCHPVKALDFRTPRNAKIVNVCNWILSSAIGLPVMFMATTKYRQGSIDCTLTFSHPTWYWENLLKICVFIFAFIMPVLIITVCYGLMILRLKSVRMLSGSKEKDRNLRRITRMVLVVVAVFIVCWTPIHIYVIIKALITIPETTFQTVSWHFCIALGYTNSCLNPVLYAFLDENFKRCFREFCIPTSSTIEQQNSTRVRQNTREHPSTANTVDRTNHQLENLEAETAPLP

[7] = system: Mus musculus; assay: In vivo effective concentration for agonist activity in mouse tail withdrawal assay for antinociception after 1 hr of pre treatment with U-69,593 sc administration (10 mg/kg); type: functional, organism-based; procedure, shortened: as §1
[8] = biological target: T1, Kappa-type opioid receptor; assay: Agonist activity against human Opioid receptor kappa 1 expressed in CHO cells in [35S]-GTP-gamma S binding assay; type: functional, cell-based
[9] = biological target: T1, Kappa-type opioid receptor; assay: Stimulation of [35S]-GTP-gamma S binding to Opioid receptor kappa 1 expressed in […] cells; type: functional, cell-based
[10] = system: Mus musculus; assay: In vivo effective concentration for agonist activity in mouse tail withdrawal assay for antinociception after 3h of pre treatment with U-69,593 sc administration (10 mg/kg); type: functional, organism-based; procedure, shortened: as §1
[11] = system: Mus musculus; assay: In vivo effective concentration for agonist activity in mouse tail withdrawal assay for antinociception after 24 hr of pre treatment with U-69,593 sc administration (32 mg/kg); type: functional, organism-based; procedure, shortened: as §1
[12] = biological target: T3, Delta-type opioid receptor (Rattus norvegicus, UniProt P33533); assay: Agonist activity against Opioid receptor delta 1 expressed in C6 cells in [35S]-GTP-gamma S assay; No stimulation up to 10000 nM; type: functional, cell-based
T3 sequence (P33533 whole entry): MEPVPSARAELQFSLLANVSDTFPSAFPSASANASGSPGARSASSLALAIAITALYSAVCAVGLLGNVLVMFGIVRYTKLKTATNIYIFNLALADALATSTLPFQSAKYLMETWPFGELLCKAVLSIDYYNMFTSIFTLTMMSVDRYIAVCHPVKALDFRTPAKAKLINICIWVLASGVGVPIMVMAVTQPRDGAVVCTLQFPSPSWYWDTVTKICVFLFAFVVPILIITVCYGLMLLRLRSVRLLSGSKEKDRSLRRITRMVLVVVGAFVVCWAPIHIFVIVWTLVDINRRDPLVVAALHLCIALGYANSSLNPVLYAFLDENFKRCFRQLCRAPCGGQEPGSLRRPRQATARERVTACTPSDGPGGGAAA

[13] = system: Mus musculus; assay: In vivo effective concentration for agonist activity in mouse tail withdrawal assay for antinociception after 24 hr of pre treatment with U-69,593 sc administration (10 mg/kg); type: functional, organism-based; procedure, shortened: as §1
[14] = system: Mus musculus; assay: In vivo effective concentration for agonist activity in mouse tail withdrawal assay for antinociception after 48 hr of pre treatment with U-69,593 icv administration (10 nmol); type: functional, organism-based; procedure, shortened: as §1
[15] = Relative binding affinity for rat Opioid receptor delta 1 and human Opioid receptor kappa 1
[16] = biological target: Delta-type opioid receptor (Rattus norvegicus) (UniProt P33533); assay: Antagonistic activity against rat opioid receptor delta 1 expressed in C6 cells in [35S]GTP gamma S assay; type: functional, cell-based
Delta-type opioid receptor (Rattus norvegicus), sequence (P33533 whole entry): as above
Procedure, shortened: (§3)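 Antagonism in [35S]GTPγS binding on membranes: rat MOR/DOR in C6 cells, human KOR in CHO cells. Agonist dose-response curves run with and without test ligand: DAMGO (MOR), SNC80 (DOR), U69593 (KOR). Ke = [antagonist]/(dose-ratio − 1), ± SEM. Three separate experiments.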

[17] = biological target: T3, Delta-type opioid receptor; assay: Inhibition of [3H]diprenorphine binding to rat Opioid receptor delta 1 expressed in C6 cells; type: cell-based; procedure, shortened: as §2
[18] = system: Mus musculus; assay: In vivo effective concentration for agonist activity in mouse tail withdrawal assay for antinociception after 24 hr of pre treatment with U-69,593 icv administration (10 nmol); type: functional, organism-based; procedure, shortened: as §1
[19] = biological target: T2, Mu-type opioid receptor; assay: Agonist activity against rat Opioid receptor mu 1 expressed in C6 cells in [35S]-GTP-gamma S binding assay; type: functional, cell-based
[20] = biological target: Mu-type opioid receptor (Rattus norvegicus) (UniProt P33535); assay: Stimulation of [35S]-GTP-gamma S binding to Opioid receptor mu 1 expressed in C6 cells; type: functional, cell-based
Mu-type opioid receptor (Rattus norvegicus), sequence (P33535 whole entry): as the sequence (P33535 whole entry) above

[21] = biological target: T1, Kappa-type opioid receptor; assay: Antagonistic activity against human opioid receptor kappa 1 expressed in CHO cells in [35S]GTP gamma S assay; type: functional, cell-based; procedure, shortened: as §3
[22] = Relative binding affinity for rat Opioid receptor mu 1 and human Opioid receptor kappa 1
[23] = biological target: Mu-type opioid receptor (Rattus norvegicus) (UniProt P33535); assay: Antagonistic activity against rat opioid receptor mu 1 expressed in C6 cells in [35S]GTP gamma S assay; type: functional, cell-based; procedure, shortened: as §3
[24] = biological target: T1, Kappa-type opioid receptor; assay: Agonist activity against Opioid receptor kappa 1 expressed in CHO cells in [35S]-GTP-gamma S assay; No stimulation up to 10000 nM; type: functional, cell-based
[25] = biological target: T2, Mu-type opioid receptor; assay: Agonist activity against Opioid receptor mu 1 expressed in C6 cells in [35S]-GTP-gamma S assay; No stimulation up to 10000 nM; type: functional, cell-based

Oc1ccc2c3c1O[C@H]1c4c(c5c(n4Cc4ccccc4)[C@@H]4Oc6c(O)ccc7c6[C@@]46CCN(CC4CC4)[C@H](C7)[C@]6(O)C5)C[C@@]4(O)[C@@H](C2)N(CC2CC2)CC[C@]314 gave an EC50 [1] of 9 mg/kg, an EC50 [2] of 49.1 mh/kg and a pKi [3] of 9.15. It also gave an EC50 [4] of 9.9 mh/kg, an EC50 [5] of 37 mh/kg and a pKi [6] of 8.00. It also gave an EC50 [7] of 2 mg/kg, a pEC50 [8] of 5.72 and a Stimulation [9] of 29%. For the same compound, the EC50 [10] was 2.1 mg/kg, the EC50 [11] was 5.7 mh/kg and the EC50 [12] was “Not Active”. For the same compound, the EC50 [13] was 4.4 mg/kg, the EC50 [14] was 74.2 mh/kg and the Ratio [15] was 12. The Ke [16] was 13.3 nM, the pKi [17] was 8.07 and the EC50 [18] was 26.3 mh/kg. For the same compound, the pEC50 [19] was 6.73, the Stimulation [20] was 38% and the Ke [21] was 0.26 nM. The Ratio [22] was 14 and the Ke [23] was 25.5 nM.

With CN1CC[C@]23c4c5ccc(O)c4O[C@H]2c2[nH]c4c(c2C[C@@]3(O)[C@H]1C5)C[C@@]1(O)[C@H]2Cc3ccc(O)c5c3[C@@]1(CCN2C)[C@H]4O5 the pKi [3] was 8.11, the pKi [6] was 7.20 and the EC50 [12] was “Not Active”. For the same compound, the EC50 [24] was “Not Active”, the Ratio [15] was 13 and the pKi [17] was 7.01. The pEC50 [19] was 5.86, the Stimulation [20] was 66% and the Ke [21] was 27 nM. For the same compound, the Ratio [22] was 8.

For C[C@H]1c2c(c3c(n2Cc2ccccc2)[C@@H]2Oc4c(O)ccc5c4[C@@]24CCN(C)[C@H](C5)[C@]4(O)C3)CC2(O)[C@H]3Cc4ccc(O)c(O)c4[C@@]12CCN3C (stereo partly specified), the Ratio [15] was 8, the Stimulation [20] was 54% and the Ke [21] was 311 nM. For the same compound, the Ratio [22] was 0.3.

With Oc1ccc2c3c1O[C@H]1c4[nH]c5c(c4C[C@@]4(O)[C@@H](C2)N(CC2CC2)CC[C@]314)C[C@@]1(O)[C@H]2Cc3ccc(O)c4c3[C@@]1(CCN2CC1CC1)[C@H]5O4 [NORBINALTORPHIMINE] the EC50 [25] was “Not Active”, the EC50 [11] was 22.7 mg/kg and the EC50 [12] was “Not Active”. For the same compound, the EC50 [24] was “Not Active”, the Ke [16] was 5.17 nM and the pKi [17] was 8.24. The EC50 [18] was 31.8 mg/kg, the Ke [21] was 0.11 nM and the Ke [23] was 2.38 nM.
